# Results as given in ChEMBL document CHEMBL2331546, “The structure of anthracycline derivatives determines their subcellular localization and cytotoxic activity” (ACS Med Chem Lett, 2013).
# The source made the active and inactive calls. The calls are words filed in the database; no cut-off is given here.
# Experiments:
# [1] = Cytotoxicity against mouse DA-3 cells after 24 hrs by XTT assay; format: functional, cell-based; settings: DA-3, 24 h
# Procedure, shortened: (§1)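 Cells seeded at ~5 × 10^3 per well, exposed to drug at concentrations up to 60 μM for 24 h; viability read by XTT assay and IC50 values derived.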
# [2] = Displacement of YOYO1 from phage lambda DNA by FID assay; set-up: species or system Enterobacteria phage lambda
# Procedure, shortened: (§2)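 Run at 37 °C; each well held 500 ng phage lambda DNA (48 Kb) with either SYBR safe (final dilution 1:10000) or YOYO-1 (one dye molecule per 40 base pairs) and test compound at up to 40 μM; dye fluorescence displacement gave IC50.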
# [3] = Cellular uptake in mouse DA-3 cell nucleus at 10 uM after 30 mins by DRAQ5 deep red staining-based confocal microscopic analysis relative to control; format: ADME; settings: da-3, 0.5 h
# DA-3 [4] = experiment: Cytotoxicity against mouse DA-3 cells assessed as reduction in cell viability at 20 uM after 60 mins by XTT assay; format: functional, cell-based
# Procedure, shortened: (§3)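 DA3 cells incubated with 20 μM anthracycline; XTT viability measured after 60, 120 and 180 min of incubation; percentage cell death expressed relative to untreated control cells (set as 100% viability).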
# [5] = (§4) Cytotoxicity against mouse DA-3 cells assessed as reduction in cell viability at 20 uM after 180 mins by XTT assay relative to control; format: functional; procedure, shortened: as §3
# [6] = Cytotoxicity against human ES2 cells after 24 hrs by XTT assay; format: functional, cell-based; settings: ES-2, 24 h; procedure, shortened: as §1
# MCF7 = experiment: Cytotoxicity against human MCF7 cells after 24 hrs by XTT assay; format: functional, cell-based; settings: MCF7, 24 h; procedure, shortened: as §1
# SK-OV-3 = experiment: Cytotoxicity against human SKOV3 cells after 24 hrs by XTT assay; format: functional, cell-based; settings: SK-OV-3, 24 h; procedure, shortened: as §1
# [7] = Cellular uptake in mouse DA-3 cell lysosome at 10 uM after 30 mins by LysoTracker red staining-based confocal microscopic analysis relative to control; format: ADME; settings: da-3, 0.5 h
# [8] = Cellular uptake in mouse DA-3 cell cytoplasm at 10 uM after 30 mins by confocal microscopic analysis; format: ADME, cell-based; settings: da-3, 0.5 h
# [9] = Displacement of SYBR from phage lambda DNA by FID assay; set-up: species or system Enterobacteria phage lambda; procedure, shortened: as §2
# [10] = Cellular uptake in mouse DA-3 cell mitochondria at 10 uM after 30 mins by mitotracker red staining-based confocal microscopic analysis; format: ADME; settings: da-3, 0.5 h
# [11] = Cellular uptake in mouse DA-3 cell lysosome at 10 uM after 30 mins by LysoTracker green staining-based confocal microscopic analysis relative to control; format: ADME; settings: da-3, 0.5 h
# [12] = system: Enterobacteria phage lambda; experiment: Ratio of idarubicin IC50 to compound IC50 for displacement of YOYO1 from phage lambda DNA
# [13] = Cellular uptake in mouse DA-3 cell nucleus at 10 uM after 10 hrs by DRAQ5 deep red staining-based confocal microscopic analysis; format: ADME; settings: da-3, 10 h
# [14] = Cellular uptake in mouse DA-3 cell mitochondria at 10 uM after 10 hrs by mitotracker red staining-based confocal microscopic analysis; format: ADME; settings: da-3, 10 h
# DA-3 [15] = experiment: as §4; format: functional; procedure, shortened: as §3
# [16] = Cellular uptake in mouse DA-3 cell lysosome at 10 uM after 10 hrs by LysoTracker green staining-based confocal microscopic analysis; format: ADME; settings: da-3, 10 h
# [17] = Cytotoxicity against mouse DA-3 cells assessed as reduction in cell viability at 20 uM after 6 hrs by XTT assay relative to control; format: functional
# DA-3 [18] = experiment: Cytotoxicity against mouse DA-3 cells assessed as reduction in cell viability at 20 uM by XTT assay; format: functional, cell-based; procedure, shortened: as §3
# [19] = system: Enterobacteria phage lambda; experiment: Ratio of idarubicin IC50 to compound IC50 for displacement of SYBR from phage lambda DNA
# [20] = system: Enterobacteria phage lambda; experiment: Ratio of doxorubicin IC50 to compound IC50 for displacement of SYBR from phage lambda DNA
Compound,IC50 [2],Drug uptake [3],Drug uptake [7],Drug uptake [8],IC50 [9],Drug uptake [10],Drug uptake [11],Ratio IC50 [12],IC50 [1],Activity (DA-3 [4]),Activity [5],IC50 [6],IC50 (MCF7),IC50 (SK-OV-3),further results
C[C@@H]1O[C@@H](OCc2cc(O)c3c(c2)C(=O)c2cccc(O)c2C3=O)C[C@H](N)[C@H]1O,> 40 µM,Not Active,67.12%,Active,> 40 µM,Not Active,–,–,7.9 µM,Active,100%,6.8 µM,23.6 µM,11.1 µM,–
Cc1c(O)c2c(c(O)c1CO[C@H]1C[C@H](N)[C@@H](O)[C@H](C)O1)C(=O)c1ccccc1C2=O,> 40 µM,Not Active,84.48%,Active,> 40 µM,Not Active,–,–,17.5 µM,–,–,17.7 µM,17.2 µM,16.3 µM,–

# These reach a lower IC50 [2]. Values come first.
IC50 [2],Drug uptake [3],Drug uptake [7],Drug uptake [8],IC50 [9],Drug uptake [10],Drug uptake [11],Ratio IC50 [12],Compound,IC50 [1],Activity (DA-3 [4]),Activity [5],IC50 [6],IC50 (MCF7),IC50 (SK-OV-3),further results
1.97 µM,–,–,–,0.89 µM,Not Active,83.2%,3,CC(=O)[C@]1(O)Cc2c(O)c3c(c(O)c2[C@@H](O[C@H]2C[C@H](N)[C@H](O)[C@H](C)O2)C1)C(=O)c1ccccc1C3=O [IDARUBICIN],2.3 µM,–,–,3.2 µM,7.3 µM,4.5 µM,Activity (DA-3 [18]): Active; Ratio IC50 [19]: 5; Ratio IC50 [20]: 5
0.84 µM,Not Active,–,–,0.14 µM,–,83.19%,–,COc1cccc2c1C(=O)c1c(O)c3c(c(O)c1C2=O)C[C@@](O)(C(C)=O)C[C@@H]3O[C@H]1C[C@H](N)[C@H](O)[C@H](C)O1 [DAUNORUBICIN],1.9 µM,Active,80%,25.5 µM,33.9 µM,20.6 µM,–
0.6 µM,41.43%,–,–,0.73 µM,Not Active,27.55%,3,COc1cccc2c1C(=O)c1c(O)c3c(c(O)c1C2=O)C[C@@](O)(C(=O)CO)C[C@@H]3O[C@H]1C[C@H](N)[C@H](O)[C@H](C)O1 [DOXORUBICIN],4 µM,–,–,> 60 µM,> 60 µM,55.7 µM,Drug uptake [13]: Active; Drug uptake [14]: Active; Activity (DA-3 [15]): inactive; Drug uptake [16]: Active; Activity [17]: 12%
